Consider 23 compounds from ChEMBL document CHEMBL4118208, “Design, synthesis and molecular modeling of new 4-phenylcoumarin derivatives as tubulin polymerization inhibitors targeting MCF-7 breast cancer cells” (Bioorg Med Chem, 2018).

pIC50: −log10 of the molar value. Values after ≈ are worked out from the molar mass of the structure shown. Some results are limits rather than exact numbers.

The test system of data set [1] is MCF7. Nature of the data set: Growth inhibition of human MCF7 cells at 100 ug/ml after 48 hrs by MTT assay relative to control. In kind it is functional. Conditions: MCF7, 48 h, read-out: GI. An outline of the steps:
(§1)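 Preliminary screen at 100 µg/mL against MCF-7 and normal BJ-1 cells. Values are % inhibition, given as the mean of 3 replicate samples with standard deviation.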

The subject of data set [2] is MCF7. Nature of the data set: Growth inhibition of human MCF7 cells after 48 hrs by MTT assay. The conditions noted are these: MCF7, 48 h. In kind it is functional, cell-based.
A short description of data set [3]: Growth inhibition of human hTERT-BJ1 cells at 100 ug/ml after 48 hrs by MTT assay relative to control. In kind it is cell-based, hTERT-BJ. Conditions: read-out: GI. The gist of the method:
as §1

Data set [4] relates to MCF7. Nature of the data set: Cell cycle arrest in human MCF7 cells assessed as apoptotic cells at 11.1 ug/ml after 24 hrs by PI staining based flow cytometry (reference value: 0.64%). It counts as functional. In general terms: A flow cytometer gives signals particle by particle.
In data set [5] the target is T1, Tubulin beta-5 chain (Homo sapiens, UniProt P07437). Description: Inhibition of tubulin beta polymerization in human MCF7 cells after 18 to 24 hrs by ELISA based spectrophotometric analysis. It counts as cell-based. For orientation: An ELISA detects its analyte on a solid surface through an enzyme-linked reagent.
T1 sequence (P07437 whole entry): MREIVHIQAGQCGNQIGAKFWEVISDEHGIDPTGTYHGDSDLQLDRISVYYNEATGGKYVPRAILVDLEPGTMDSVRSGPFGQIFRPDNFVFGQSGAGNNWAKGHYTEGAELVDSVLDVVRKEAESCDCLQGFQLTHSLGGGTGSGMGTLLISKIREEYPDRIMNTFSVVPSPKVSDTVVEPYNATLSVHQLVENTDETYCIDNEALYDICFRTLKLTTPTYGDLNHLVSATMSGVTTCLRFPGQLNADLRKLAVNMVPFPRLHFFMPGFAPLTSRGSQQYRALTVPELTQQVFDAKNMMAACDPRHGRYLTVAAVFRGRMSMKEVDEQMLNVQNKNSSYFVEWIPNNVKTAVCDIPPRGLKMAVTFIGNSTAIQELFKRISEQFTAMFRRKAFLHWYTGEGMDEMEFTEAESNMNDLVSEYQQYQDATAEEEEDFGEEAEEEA
For data set [6], the system named is MCF7. Nature of the data set: Cell cycle arrest in human MCF7 cells assessed as accumulation at pre-G1 phase at 11.1 ug/ml after 24 hrs by PI staining based flow cytometry relative to control. In kind it is functional.
Data set [7] deals with MCF7. Description: Induction of apoptosis in human MCF7 cells assessed as early apoptotic cells at 11.1 ug/ml after 24 hrs by Annexin V-FITC/PI staining based flow cytometry (reference value: 0.18%). It counts as functional. The gist of the method:
(§2)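 MCF-7 cells treated at 11.1 µg/mL for 24 h, then labelled with annexin V-FITC and propidium iodide. Green (FITC) and red (PI) fluorescence are read by flow cytometry. Early apoptosis is scored as annexin V+/PI−, late as annexin V+/PI+. DMSO serves as negative control.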

Data set [8] concerns MCF7. Description: Cell cycle arrest in human MCF7 cells assessed as accumulation at G1 phase at 11.1 ug/ml after 24 hrs by PI staining based flow cytometry (reference value: 61.31%). In kind it is functional.
Data set [9] deals with MCF7. Nature of the data set: Cell cycle arrest in human MCF7 cells assessed as accumulation at G2 phase at 11.1 ug/ml after 24 hrs by PI staining based flow cytometry (reference value: 8.59%). It counts as functional.
Data set [10] relates to MCF7. Nature of the data set: Induction of apoptosis in human MCF7 cells assessed as necrotic cells at 11.1 ug/ml after 24 hrs by Annexin V-FITC/PI staining based flow cytometry (reference value: 0.37%). In kind it is functional. An outline of the steps: as §2
In data set [11] the test system is MCF7. Description: Induction of apoptosis in human MCF7 cells assessed as increase in caspase 7 levels at 11.1 ug/ml after 24 hrs by ELISA relative to control. In kind it is functional. An outline of the steps: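 Caspase-7 level is measured in MCF-7 cells after treatment at 11.1 µg/mL for 24 h and reported as concentration. Doxorubicin is used as reference.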

Data set [12] relates to MCF7. Description: Cell cycle arrest in human MCF7 cells assessed as accumulation at S phase at 11.1 ug/ml after 24 hrs by PI staining based flow cytometry (reference value: 30.1%). It counts as functional.
In data set [13] the test system is MCF7. Nature of the data set: Induction of apoptosis in human MCF7 cells assessed as late apoptotic cells at 11.1 ug/ml after 24 hrs by Annexin V-FITC/PI staining based flow cytometry (reference value: 0.09%). In kind it is functional. The gist of the method:
as §2

The test system of data set [14] is MCF7. Description: Cell cycle arrest in human MCF7 cells assessed as accumulation at G2/M phase at 11.1 ug/ml after 24 hrs by PI staining based flow cytometry relative to control. It counts as functional.
The subject of data set [15] is MCF7. Description: Induction of apoptosis in human MCF7 cells assessed as viable cells at 11.1 ug/ml after 24 hrs by Annexin V-FITC/PI staining based flow cytometry (reference value: 97.24%). In kind it is functional. The conditions noted are these: MCF7, 24 h, read-out: Activity. The gist of the method: as §2
Data set [16] deals with T1, Tubulin beta-5 chain. Description: Potency index, ratio of colchicine IC50 to compound IC50 for tubulin beta polymerization in human MCF7 cells. It counts as cell-based.

Turning to `O=C(COc1ccc2c(-c3ccccc3)cc(=O)oc2c1)N/N=C/c1ccc(F)cc1`, the inhibition of growth at 100 µg/mL in the data set with MCF7 [1] is 65.5%.

With `COc1ccc(/C=N/NC(=O)COc2ccc3c(-c4ccccc4)cc(=O)oc3c2)cc1`, in the data set on MCF7 [1], the inhibition of growth at 100 µg/mL turned out to be 46.3%.

One may read the IC50 as the point on the concentration scale where inhibition reaches its midpoint. In the data set on MCF7 [2], `CCn1c(C)c(C(C)=O)s/c1=N\NC(=O)COc1ccc2c(-c3ccccc3)cc(=O)oc2c1` gave an IC50 of 28 µg/mL (≈ 58.6 µM). Moreover, the inhibition of growth at 100 µg/mL in the data set with MCF7 [1] was > 70%.

Turning to `COc1ccc(C2SCC(=O)N2NC(=O)COc2ccc3c(-c4ccccc4)cc(=O)oc3c2)cc1` (configuration not stated), the inhibition of growth at 100 µg/mL in the data set on MCF7 [1] worked out at 64.4%.

Broadly, the pIC50 is the IC50 on a negative log10 scale, so that one unit is a factor of ten. Consider `O=C(COc1ccc2c(-c3ccccc3)cc(=O)oc2c1)NN1C(=O)CSC1c1ccc(F)cc1` (configuration not stated), for which, in data set [3], the inhibition at 48 h, 100 ug/ml was determined as 13.2%. Also, the Activity came to 18.31% with MCF7 [4]; 5.49% in the data set with MCF7 [7]; 38.36% in the data set with MCF7 [8]; 43.59% with MCF7 [9]; 2.19% in the data set with MCF7 [10]; 18.05% with MCF7 [12]. In addition, the Activity in the data set on MCF7 [13] came to 10.63%. In addition, the pIC50 against Tubulin beta-5 chain [5] is 5.03. Further, the “fold change (FC)” value in the data set with MCF7 [6] is listed as 28.6; in the data set with MCF7 [11], 3.237; in the data set on MCF7 [14] it was 5. Moreover, 11.1 µg/mL (≈ 22.6 µM) corresponded to half-maximal inhibition in the data set with MCF7 [2] (IC50). The inhibition of growth at 100 µg/mL in the data set with MCF7 [1] is > 70%. Also, the viability at 11.1 µg/mL in the data set on MCF7 [15] was determined as 79.8%.

`COc1ccc(C2SCC(=O)N2NC(=O)COc2ccc3c(-c4ccccc4)cc(=O)oc3c2)cc1OC` (configuration not stated): the inhibition of growth at 100 µg/mL with MCF7 [1] amounted to 63.3%.

`O=C(COc1ccc2c(-c3ccccc3)cc(=O)oc2c1)NN1C(=O)CSC1c1ccc(Br)cc1` (configuration not stated) yielded an IC50 in the data set with MCF7 [2] of 42 µg/mL (≈ 76.2 µM). In addition, the inhibition of growth at 100 µg/mL in the data set with MCF7 [1] is > 70%.

`COc1cc(/C=N/NC(=O)COc2ccc3c(-c4ccccc4)cc(=O)oc3c2)cc(OC)c1OC`: the IC50 in the data set with MCF7 [2] was found to be 4.3 µg/mL (≈ 8.8 µM). In the data set on MCF7 [1], the inhibition of growth at 100 µg/mL was 90.7%.

`CCOC(=O)C(C)S/C(=N/NC(=O)COc1ccc2c(-c3ccccc3)cc(=O)oc2c1)NC` (configuration not stated) returned an IC50 in the data set with MCF7 [2] of 37 µg/mL (≈ 76.5 µM). The inhibition of growth at 100 µg/mL in the data set with MCF7 [1] is > 70%.

With `CCn1c(C)cs/c1=N\NC(=O)COc1ccc2c(-c3ccccc3)cc(=O)oc2c1`, the IC50 in the data set with MCF7 [2] stood at 78 µg/mL (≈ 179 µM). In the data set with MCF7 [1], the inhibition of growth at 100 µg/mL is > 70%.

As for `NNC(=O)COc1ccc2c(-c3ccccc3)cc(=O)oc2c1`, the IC50 with MCF7 [2] was determined as 25.2 µg/mL (≈ 81.2 µM). The inhibition of growth at 100 µg/mL in the data set on MCF7 [1] is > 70%.

For `CCN/C(=N\NC(=O)COc1ccc2c(-c3ccccc3)cc(=O)oc2c1)SC(C(C)=O)C(=O)OCC` (configuration not stated), half-maximal inhibition in the data set with MCF7 [2] (IC50) required 41.9 µg/mL (≈ 79.7 µM). Moreover, the inhibition of growth at 100 µg/mL in the data set on MCF7 [1] is > 70%.

For `COc1cc(C2SCC(=O)N2NC(=O)COc2ccc3c(-c4ccccc4)cc(=O)oc3c2)cc(OC)c1OC` (configuration not stated), in data set [3], the inhibition at 48 h, 100 ug/ml was determined as 16.8%. On Tubulin beta-5 chain [5], this compound gave a pIC50 of 5.21. This compound also yielded an IC50 with MCF7 [2] of 21.2 µg/mL (≈ 37.7 µM). Moreover, the inhibition of growth at 100 µg/mL with MCF7 [1] stood at 86.4%.

In the data set with MCF7 [2], `O=C(COc1ccc2c(-c3ccccc3)cc(=O)oc2c1)N/N=C/c1ccc(Cl)cc1` gave an IC50 of 38.1 µg/mL (≈ 88 µM). In addition, in the data set on MCF7 [1], the inhibition of growth at 100 µg/mL came out at 76.5%.

`CCn1c(-c2ccccc2)cs/c1=N\NC(=O)COc1ccc2c(-c3ccccc3)cc(=O)oc2c1` yielded a half-inhibitory concentration (IC50) with MCF7 [2] of 10.6 µg/mL (≈ 21.3 µM). Moreover, the inhibition of growth at 100 µg/mL in the data set with MCF7 [1] was > 70%.

`CCOC(=O)C(S/C(=N/NC(=O)COc1ccc2c(-c3ccccc3)cc(=O)oc2c1)NC)C(C)=O` (configuration not stated) returned an IC50 in the data set with MCF7 [2] of 30.6 µg/mL (≈ 59.8 µM). The inhibition of growth at 100 µg/mL with MCF7 [1] is > 70%.

As to `CCN/C(=N\NC(=O)COc1ccc2c(-c3ccccc3)cc(=O)oc2c1)SC(C)C(=O)OCC` (configuration not stated), in the data set on MCF7 [1], the inhibition of growth at 100 µg/mL was found to be 67.1%.

For `COc1ccc(/C=N/NC(=O)COc2ccc3c(-c4ccccc4)cc(=O)oc3c2)cc1OC`, the inhibition of growth at 100 µg/mL in the data set on MCF7 [1] is 48.9%.

With `O=C(COc1ccc2c(-c3ccccc3)cc(=O)oc2c1)N/N=C/c1ccc(Br)cc1`, the inhibition of growth at 100 µg/mL in the data set on MCF7 [1] was 67.8%.

For `CC(=O)c1s/c(=N\NC(=O)COc2ccc3c(-c4ccccc4)cc(=O)oc3c2)n(C)c1C`, in the data set on MCF7 [2], it took 42 µg/mL (≈ 90.6 µM) to reach half-maximal inhibition (IC50). For the same compound, the inhibition of growth at 100 µg/mL in the data set on MCF7 [1] was > 70%.

As to `O=C(COc1ccc2c(-c3ccccc3)cc(=O)oc2c1)NN1C(=O)CSC1c1ccc(Cl)cc1` (configuration not stated), in data set [3], the inhibition at 48 h, 100 ug/ml amounted to 26.9%. The compound further gave a pIC50 against Tubulin beta-5 chain [5] of 5.54. At Tubulin beta-5 chain [16], the Ratio IC50 was 2.4. Moreover, the IC50 with MCF7 [2] was 16.7 µg/mL (≈ 32.9 µM). Moreover, in the data set with MCF7 [1], the inhibition of growth at 100 µg/mL was > 70%.

In the data set with MCF7 [2], `Cc1cs/c(=N\NC(=O)COc2ccc3c(-c4ccccc4)cc(=O)oc3c2)n1C` returned an IC50 of 36.9 µg/mL (≈ 87.5 µM). The inhibition of growth at 100 µg/mL with MCF7 [1] was > 70%.

Turning to `Cn1c(-c2ccccc2)cs/c1=N\NC(=O)COc1ccc2c(-c3ccccc3)cc(=O)oc2c1`, the IC50 in the data set on MCF7 [2] worked out at 9.3 µg/mL (≈ 19.2 µM). Besides, in the data set on MCF7 [1], the inhibition of growth at 100 µg/mL is > 70%.
